Screening data as filed in PubChem.
Sampled rows, rich in hits. Any-hit rate of the full collection: about 3.9%.
SR-BI DiI-HDL act: activators of SR-BI mediated HDL lipid uptake; CHO ldlA[mSR-BI] cells, DiI-HDL uptake fluorescence, 3 h; 100 = double the neutral-control signal; AID 504775; hit rate 0.096% among 320,000; activation, % at 12.5 µM;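 active means mean replicate activation of at least 60% and every replicate at or above 60%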
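Test system: SR-BI-overexpressing, LDLR-lacking CHO cells. Measured by: DiI fluorescence, bottom read. Medium: Ham's F12 with 0.5% BSA, HEPES 25 mM, pH 7.4. Timing: 3 h uptake period with compound, 37 °C.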
HIF act: HIF pathway transcriptional activation | hit rate 0.32% among 300,000 | activation, % at 7.5 µM (by protocol) | U2OS HRE-luciferase reporter, luminescence; normalized: DMSO 0%, desferrioxamine 100%;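 active means mean activation of at least 10% of the iron chelator positive control signal, with at least half of replicates also reaching 10%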
SR-BI DiI inh: mouse SR-BI HDL lipid transfer inhibition. Q61009. ldlA[mSR-BI] CHO cells, DiI-HDL uptake fluorescence, 3 h. inhibition, % at 12.5 µM. hit rate 0.96% among 320,000. AID 488896;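 active means mean replicate inhibition of at least 70% and a set share of replicates each scoring 70 or more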
GAA850 FXN act: activators of GAA850 frataxin (FXN) promoter; hit rate 0.56% among 360,000; HEK293 lucGAA850 FXN promoter luciferase reporter, 24 h; percent of 10 µM SAHA response; activation, % at 6 µM;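 active means activation above the average of all compounds screened plus 3 SD, cutoff fixed separately per campaign, cut at about 7.5% in these data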
AHR act: human AHR activation. AID 2796. hit rate 2.5% among 320,000. AHR-responsive luciferase reporter cells, luminescence. P35869. activation, % at 5 µM; in the data active means activation above about 47%
Target sequence (P35869 whole entry, looked up): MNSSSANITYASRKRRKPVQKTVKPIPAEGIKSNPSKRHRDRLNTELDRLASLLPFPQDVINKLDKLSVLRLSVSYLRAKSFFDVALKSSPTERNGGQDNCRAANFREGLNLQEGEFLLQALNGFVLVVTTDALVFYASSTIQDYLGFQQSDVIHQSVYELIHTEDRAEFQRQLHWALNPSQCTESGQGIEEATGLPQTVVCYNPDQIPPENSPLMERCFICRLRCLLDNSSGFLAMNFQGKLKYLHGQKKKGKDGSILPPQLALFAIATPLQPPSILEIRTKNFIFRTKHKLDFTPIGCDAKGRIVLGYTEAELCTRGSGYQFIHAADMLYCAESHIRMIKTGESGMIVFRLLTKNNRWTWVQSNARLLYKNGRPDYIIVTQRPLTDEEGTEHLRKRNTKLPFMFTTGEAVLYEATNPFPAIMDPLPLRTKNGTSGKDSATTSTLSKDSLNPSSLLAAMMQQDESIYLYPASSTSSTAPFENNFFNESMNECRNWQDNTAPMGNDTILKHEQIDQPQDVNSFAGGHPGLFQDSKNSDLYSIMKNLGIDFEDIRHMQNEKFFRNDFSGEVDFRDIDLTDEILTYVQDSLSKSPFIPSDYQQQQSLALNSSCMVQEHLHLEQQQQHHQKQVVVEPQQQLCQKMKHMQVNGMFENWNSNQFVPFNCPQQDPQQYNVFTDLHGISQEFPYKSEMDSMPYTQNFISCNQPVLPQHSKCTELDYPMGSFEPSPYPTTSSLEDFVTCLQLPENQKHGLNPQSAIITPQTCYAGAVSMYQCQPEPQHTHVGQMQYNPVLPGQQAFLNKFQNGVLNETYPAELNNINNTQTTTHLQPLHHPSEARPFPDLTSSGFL
ABCB6 inh 2: blocks the human ABCB6 transporter; Q9NP58; K562-ABCB6 porphyrin accumulation, flow cytometry, 1 h; hits give low values; fluorescence ratio to DMSO, % at 10 µM; hit rate 0.19% among 360,000;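 active means fluorescence ratio to DMSO below 75%, the collection mean minus 3 SD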;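 further: signal is porphyrin accumulated inside mitochondria; lower ratio means ABCB6 inhibition with less porphyrin fluorescence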
GAA30 FXN cntr: GAA30 FXN promoter activation counter-screen; shares compounds with GAA850 FXN act; HEK293 lucGAA30 FXN promoter luciferase, 24 h; DMSO = 0%, 5 µM ipriflavone = 100%; activation, % at 6 µM; hit rate 66% among 1,900;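 active means mean activation above the mean of solvent-only control wells plus 3 SD, cut at about 22% in these data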;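 further: counterscreen of GAA850 promoter hits where activity marks nonselective or luminescence artifacts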
FXN GAA850 conf: confirmation of GAA850 frataxin (FXN) promoter activators; shares compounds with GAA850 FXN act; AID 588351; activation, % at 6 µM; HEK293 lucGAA850 FXN promoter luciferase reporter, 24 h; 100% = activation by SAHA; hit rate 86% among 1,900;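 active means mean activation above a set limit taken from the primary screen, cut at about 8% in these data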
ABCB6 blocker 1: blocks the human ABCB6 transporter. shares compounds with ABCB6 inh 2. K562-ABCB6 porphyrin accumulation, flow cytometry, 1 h; hits give low values. ratio response (% of DMSO), % at 10 µM. 700 tested, under 10 active. AID 602430;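 active means repeat-averaged ratio response below 75% of DMSO, the collection mean minus 3 SD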;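 further: median porphyrin fluorescence at 575 nm with 488 nm excitation from mitochondria; lower ratio means less porphyrin signal so ABCB6 inhibition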
K562 vector FC: effect in K562 cells lacking ABCB6, counter-screen. shares compounds with ABCB6 inh 2. K562 empty-vector cells, flow cytometry fluorescence, 1 h. percent response (fluorescence), % at 100 µM. 25 tested, under 10 active. AID 624484;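 active means compounds whose half-maximal effective concentration is below 100 µM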
Hits are given with their value; n = inactive; x = not tested or not shown.

SMILES	SR-BI DiI-HDL act	HIF act	SR-BI DiI inh	GAA850 FXN act	AHR act	ABCB6 inh 2	GAA30 FXN cntr	FXN GAA850 conf	others
CC(=O)Oc1ccc2ccccc2c1C(NC(=O)Cc1ccccc1)c1ccccc1Cl (centres undefined)	n	n	n	n	n	n	x	x
COc1cc(OC)cc(C(=O)Oc2ccc(/C=N/Nc3nc4ccccc4s3)cc2OC)c1	n	n	n	8.0	72.0	n	116.5	36.1
COc1ccc(C(=O)N/N=C/c2ccc(OC)c(CN3CCCc4ccccc43)c2)cc1	n	n	n	9.3	n	n	n	n
COCC1CCCN(C(=O)c2ccc(OC3CCN(Cc4ccccn4)CC3)cc2)C1 (centres undefined)	n	x	n	n	n	12.0	x	x	ABCB6 blocker 1=n
O=C(COc1cccc2cccnc12)NNC(=S)Nc1ccccc1	x	n	x	x	n	x	x	x
Cc1cccc(C)c1NC(=O)c1nc(S(=O)(=O)Cc2ccccc2)ncc1Cl	n	n	n	8.2	n	n	n	20	K562 vector FC=n
CN1C(=O)/C(=C\c2ccncc2)SC1=Nc1ccccc1	n	n	n	8.4	n	n	n	n
CCCN(CCC)C(=O)C1CCN(c2cc(C)nc3c(-c4ccc(OC)c(OC)c4)c(C)nn23)CC1	n	n	n	n	n	n	x	x
COc1ccc(S(=O)(=O)N2CCN(Cc3cccnc3)CC2)cc1	n	n	n	n	x	n	x	x
CC[C@@]12C(=O)N(c3ccc(C)cc3)C(=O)N1[C@H](c1ccc(Br)cc1)[C@@H]1C(=O)N(C(C)(C)C)C(=O)[C@@H]12	n	n	n	13.4	n	n	28.1	10.2
Cc1cccn2c(Nc3ccccc3)c(-c3ccccn3)nc12	x	n	x	n	n	n	x	x
Cn1ccsc1=NC(=O)c1ccc(S(C)(=O)=O)c([N+](=O)[O-])c1	n	n	n	10	62	n	73	30
COc1ccc(-c2cc3nc(NCc4ccc(N(C)C)cc4)n(C)c(=O)c3s2)cc1OC	x	x	x	n	x	n	x	x
CCC(=O)NC(=S)Nc1ccc(NC(=O)c2ccco2)c(OC)c1	n	n	n	n	n	n	x	x
Nc1nc(NCc2ccccc2)nc(NCc2ccccc2)c1[N+](=O)[O-]	n	x	n	n	n	n	x	x
Cc1ccsc1C(=O)N1CCc2ccccc2C1	n	n	n	8.4	n	n	43	15
Cc1nc2c(C(=O)N3CCCC3)cnn2c(C)c1Cc1c(F)cccc1Cl	n	n	n	n	n	n	x	x	ABCB6 blocker 1=n
Cc1ccc(N2C(=O)C(CN3CCCC3)C2c2ccccc2)cc1 (centres undefined)	n	n	n	n	n	73.0	x	x	ABCB6 blocker 1=n
Nc1nc(Nc2ccccc2)sc1C(=O)c1ccccc1	n	n	n	22	n	n	102	107
COc1cc2nc(=S)n3[nH]c(CCn4nc(C)cc4C)nc3c2cc1OC	n	n	n	19	n	n	32	17
CCN(Cc1ccccc1)Cc1c(C)[nH]c2c(C)c(C)ccc2c1=O	n	n	n	n	n	55.0	x	x	ABCB6 blocker 1=n
O=C(CSc1nc(-c2ccc(F)cc2)cs1)N1CCOCC1	n	n	n	8.1	n	n	74	27
OCCCNc1c2ccccc2nc2ccccc12	n	15.7	n	13.3	n	n	n	118.8
CCc1ccc(CN2CCC(Oc3ccc(C(=O)N4CCCC4)cc3)CC2)cc1	n	n	n	n	n	n	x	x
O=c1cc(CO)oc(CN2CCN(c3ccccc3)CC2)c1O	n	n	n	n	n	73.0	x	x	ABCB6 blocker 1=n
SMILES	SR-BI DiI-HDL act	HIF act	SR-BI DiI inh	GAA850 FXN act	AHR act	ABCB6 inh 2	GAA30 FXN cntr	FXN GAA850 conf	others
Cc1c(CCC(=O)NC2CC2)c(=O)oc2cc(O)ccc12	n	n	n	15	n	n	n	11
CCCOc1ccc(C(=O)Nc2ccc3c(c2)OCCO3)cc1	n	n	n	n	n	n	x	x
Cn1c(O)c(N=NC(=O)C2COc3ccccc3O2)c2ccccc21 (centres undefined)	n	n	n	n	n	n	x	x
C=C(C)CNC(=S)N/N=C/c1ccc(N2CCOCC2)cc1	n	n	n	n	n	n	x	x
CCCc1nc2ccc(NC(=O)c3cccs3)cc2c(=O)n1Cc1ccc(Cl)cc1	n	n	n	n	n	73.0	x	x	ABCB6 blocker 1=n
COc1cc(C2c3c(oc4ccccc4c3=O)C(=O)N2Cc2ccco2)ccc1O (centres undefined)	n	n	n	n	n	n	x	x
O=C1C=CC(=O)N1c1ccc(Nc2ccccc2)cc1	n	x	n	n	x	n	x	x
Cc1[nH]nc(-c2ccc(O)cc2O)c1-c1ccc(Cl)cc1	n	n	n	n	n	n	x	x
CCc1ccc(Nc2n[n+](-c3ccccc3)c(-c3ccc(OCc4ccccc4)cc3)s2)cc1	n	n	n	n	n	n	x	x
O=C(O)COn1c(-c2ccccc2)nc2ccc(Cl)cc21	n	n	n	n	n	n	x	x
CC1=C([N+](=O)[O-])C(c2cccc(Br)c2)C2=C(N1)c1ccccc1C2=O (centres undefined)	n	n	n	15	n	n	n	35
OC12CCCCC1C(c1ccc3c(c1)OCO3)N(Cc1cccc(F)c1)CC2 (centres undefined)	n	n	n	12	x	n	n	13
COc1cccc(C(=O)N2CCN(c3ccccn3)CC2)c1	x	n	x	n	n	n	x	x
CCOC(=O)N1CCN(C(=O)c2cnn3c(C)c(Cc4ccc(C)cc4)c(C)nc23)CC1	n	n	n	n	n	n	x	x	ABCB6 blocker 1=n
CC[C@@]12C(=O)N(c3ccc(C)cc3)C(=O)N1[C@H](c1ccc(OC)cc1)[C@@H]1C(=O)N(C(C)(C)C)C(=O)[C@@H]12	n	n	n	11.5	n	n	32.7	13.1
Cc1cc(C)nc(Nc2n[nH]c(-c3ccc(N)cc3)n2)n1	n	n	n	8.2	n	n	93	34
Cc1onc(-c2c(Cl)cccc2Cl)c1C(=O)NCCc1ccc(S(N)(=O)=O)cc1	n	n	n	n	n	n	x	x
CS(=O)(=O)Nc1ccccc1-c1cccc2nccn12	x	x	x	n	x	68.0	x	x	ABCB6 blocker 1=n
CC(Sc1nc2ccccc2c(=O)n1C)C(=O)N(C)C1CCCCC1 (centres undefined)	n	n	n	n	n	74.0	x	x	ABCB6 blocker 1=n
O=S(=O)(Nc1ccccc1)c1cccc2nonc12	n	n	n	n	n	n	x	x
